Assay results as given in ChEMBL document CHEMBL4699639, “Discovery of Novel 2-Aniline-1,4-naphthoquinones as Potential New Drug Treatment for Leber's Hereditary Optic Neuropathy (LHON)” (J Med Chem, 2020).
Activity calls are given as the source filed them. No cut-off for these calls is given here.

Legend:
[1] = test system: SH-SY5Y; assay: Cytotoxicity against human SH-SY5Y cells assessed as reduction in cell viability at 25 uM incubated for 24 hrs by Celltiter-blue assay; assay type: cell-based
Outline: (§1)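 HepG2 or SH-SY5Y seeded 10×10^3 per well the day before in 1 g/L glucose medium with 2% FBS. Medium replaced with fresh 2% FBS, 1 g/L glucose medium containing compound (25 µM) for 24 h at 37 °C. CellTiter-Blue added for 4 h, fluorescence read at 560/590 nm. Viability given as % of vehicle/untreated cells. Mean ± SEM of ≥3 independent runs.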

[2] = Suppression of rotenone-induced ATP depletion in human HepG2 cells assessed as rescue of ATP level at 5 uM incubated for 2 hrs by Celltiter-Glo assay relative to control; assay type: functional
Outline: (§2)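 HepG2 cells seeded 10×10^3 per well in 1 g/L glucose, 2% FBS medium the day before. Switched to glucose- and FBS-free medium containing 10 µM rotenone, with compound added at the same time, 2 h at 37 °C. ATP read by CellTiter-Glo luminescence, normalized to DMSO cells without rotenone. Mean ± SEM of ≥3 independent runs. Complex III inhibitors, where used, at 50 nM.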

[3] = test system: HepG2; assay: Suppression of rotenone-induced ATP depletion in human HepG2 cells assessed as increase in rescue of ATP level at 1 uM incubated for 2 hrs by Celltiter-Glo assay; assay type: functional, cell-based; outline: as §2
[4] = test system: HepG2; assay: Cytotoxicity against human HepG2 cells assessed as cell reduction in cell viability at 25 uM incubated for 24 hrs by Celltiter-blue assay; assay type: cell-based; details: hepg2, 24 h; outline: as §1
[5] = target: NAD(P)H dehydrogenase [quinone] 1 (Homo sapiens) (UniProt P15559); assay: Substrate activity at NQO1 in human HepG2 cells assessed as reduction in cell viability by WST-1 assay; assay type: cell-based
Sequence of NAD(P)H dehydrogenase [quinone] 1 (Homo sapiens) (P15559 whole entry): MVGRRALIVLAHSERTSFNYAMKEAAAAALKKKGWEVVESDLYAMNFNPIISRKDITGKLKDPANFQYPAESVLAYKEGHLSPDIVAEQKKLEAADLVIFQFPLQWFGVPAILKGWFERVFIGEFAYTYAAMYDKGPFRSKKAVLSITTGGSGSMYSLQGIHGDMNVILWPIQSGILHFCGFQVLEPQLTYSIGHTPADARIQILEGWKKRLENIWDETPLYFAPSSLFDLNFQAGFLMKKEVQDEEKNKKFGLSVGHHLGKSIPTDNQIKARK

[6] = test system: SH-SY5Y; assay: Cytotoxicity against human SH-SY5Y cells assessed as reduction in cell viability by WST-1 assay; assay type: cell-based
[7] = Cytotoxicity against […] assessed as reduction in cell viability by WST-1 assay; assay type: cell-based; details: r28
[8] = target: NAD(P)H dehydrogenase [quinone] 1 (Homo sapiens) (UniProt P15559); assay: Substrate activity at NQO1 in human HepG2 cells assessed as reduction in cell viability in presence of NQO1 inhibitor dicoumarol by WST-1 assay; assay type: cell-based
[9] = Suppression of rotenone-induced ATP depletion in human HepG2 cells assessed as rescue of ATP level incubated for 2 hrs by Celltiter-Glo assay relative to control; assay type: functional; parameters: concentration or dose not given beside the values; outline: as §2
[10] = Cytotoxicity against human HepG2 cells assessed as cell viability at 25 uM incubated for 24 hrs by Celltiter-blue assay relative to control; assay type: cell-based; details: read-out: Activity; outline: as §1

| Structure (SMILES) | Activity [1] | Activity [3] | further results |
| --- | --- | --- | --- |
| O=C1C=C(NCCCCO)C(=O)c2ccccc21 | Toxic | – | – |
| CCCCNC1=C(Cl)C(=O)c2ccccc2C1=O | Toxic | – | Activity [2]: 70% |
| O=C1C(Cl)=C(Nc2cccc(C(F)(F)F)c2)C(=O)c2ccccc21 | Toxic | Active | Activity [4]: Toxic |
| O=C1C(Cl)=C(Nc2cccc(O)c2)C(=O)c2ccccc21 | – | – | Activity [5]: Active; Activity [6]: Non-Toxic; Activity [7]: Non-Toxic; Activity [8]: inactive |
| COC1=C(Nc2ccccc2)C(=O)c2ccccc2C1=O | Non-Toxic | inactive | – |
| O=C1C(Cl)=C(NCCc2cccc(C(F)(F)F)c2)C(=O)c2ccccc21 | – | Active | – |
| CC(C)SC1=C(Nc2cccc(C(F)(F)F)c2)C(=O)c2ccccc2C1=O | Toxic | Active | Activity [4]: Toxic |
| O=C1C(Cl)=C(NCc2cccc(C(F)(F)F)c2)C(=O)c2ccccc21 | – | Active | – |
| CC1=C(CCCCCCCCCCO)C(=O)c2ccccc2C1=O | – | inactive | – |
| O=C1C(Cl)=C(Nc2ccc(F)c(C(F)(F)F)c2)C(=O)c2ccccc21 | – | – | Activity [9]: 40.3%; viability at 24 h, 25 µM [10]: 65.8% |
| O=C1C=C(NCCc2ccccc2)C(=O)c2ccccc21 | Toxic | – | – |
| CN(C)C1=C(Nc2ccccc2)C(=O)c2ccccc2C1=O | – | Active | – |
| CC1=C(Sc2ccccc2)C(=O)c2ccccc2C1=O | Toxic | – | Activity [2]: 70% |
| O=C1C=C(NCc2ccccc2)C(=O)c2ccccc21 | Toxic | Active | – |
| O=C1C(Nc2cccc(C(F)(F)F)c2)=C(SC(F)(F)F)C(=O)c2ccccc21 | Toxic | Active | Activity [4]: Toxic |
| CCOC1=C(Nc2ccccc2)C(=O)c2ccccc2C1=O | Non-Toxic | inactive | – |

| Structure (SMILES) | Activity [1] | Activity [3] | further results |
| --- | --- | --- | --- |
| CSC1=C(Nc2cc(C(F)(F)F)ccc2F)C(=O)c2ccccc2C1=O | Non-Toxic | Active | – |
| CSC1=C(Nc2cccc(C(F)(F)F)c2)C(=O)c2ccccc2C1=O | Non-Toxic | – | – |
| CCSC1=C(Nc2cccc(C(F)(F)F)c2)C(=O)c2ccccc2C1=O | Toxic | Active | Activity [5]: Active; Activity [4]: Toxic; Activity [6]: Non-Toxic; Activity [7]: Non-Toxic; Activity [8]: inactive |
| CC1=C(SC(C)(C)C)C(=O)c2ccccc2C1=O | Toxic | – | Activity [2]: 70% |
| O=C(OC1=C(c2ccccc2)C(=O)c2ccccc2C1=O)c1cccc([N+](=O)[O-])c1 | Toxic | – | – |
| O=C1C(Cl)=C(Nc2ccc(Nc3ccccc3)cc2)C(=O)c2ccccc21 | Toxic | – | Activity [4]: Toxic |
| O=C1C(Cl)=C(NCCc2ccccc2)C(=O)c2ccccc21 | – | Active | – |
| CC(C)OC1=C(Nc2ccccc2)C(=O)c2ccccc2C1=O | – | inactive | – |
| CCCCC1=C(C)C(=O)c2ccccc2C1=O | Toxic | – | – |
| COC1=C(Nc2cc(C(F)(F)F)ccc2F)C(=O)c2ccccc2C1=O | Non-Toxic | Active | Activity [5]: Active; Activity [6]: Non-Toxic; Activity [7]: Non-Toxic; Activity [8]: inactive |
| O=C1C(Cl)=C(Nc2ccccc2)C(=O)c2ccccc21 | – | Active | – |
| O=C1C(Cl)=C(NCc2ccccc2)C(=O)c2ccccc21 | Toxic | Active | Activity [2]: 70% |
| O=C1C=C(Nc2ccc(F)c(C(F)(F)F)c2)C(=O)c2ccccc21 | Non-Toxic | – | Activity [9]: 54.5%; viability at 24 h, 25 µM [10]: 35.6% |
| CCNC1=C(Nc2ccccc2)C(=O)c2ccccc2C1=O | Non-Toxic | Active | – |
| O=C1C(Br)=C(NCCc2ccccn2)C(=O)c2ccccc21 | Toxic | – | – |
| O=C1C(Nc2ccccc2)=C(Oc2ccccc2)C(=O)c2ccccc21 | – | inactive | – |
